Compound activity: PubChem, The Scripps Research Institute Molecular Screening Center
CHRM5 agonist: CHRM5 agonism in calcium assay. P08912. hit rate 0.19% among 360,000. CHO-K1 hM5 cells, Fluo-8 calcium fluorescence; 0% DMSO wells, 100% maximal acetylcholine response. activation, % at 3 µM;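 active = activation above the run's mean over test compounds plus 3 SD, cut at about 23% in these data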;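 note: signal is peak over basal fluorescence ratio across the kinetic read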
M5 PAM: potentiates acetylcholine response at human M5 receptor; P08912; CHO-K1 hM5, Fluo-8 calcium, ACh EC20 PAM; 0% = ACh EC20, 100% = ACh EC100; activation, % at 3 µM; hit rate 0.3% among 360,000; AID 624038;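 active = activation above the run cutoff, the mean activation of all test compounds plus 3 SD, cut at about 18% in these data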
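System: CHO-K1 cell line with stable human muscarinic M5 receptor expression | Also added: EC20 acetylcholine as agonist stimulus | Compound: One concentration, 3 µM final (nominal) | Timing: Fluo-8 loading 80 min at 37 °C plus 30 min room temperature | Measured by: Fluo-8 calcium dye fluorescence, kinetic read | Read-out basis: % activation, ACh-normalized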
CHRM1 antagonist: human CHRM1 antagonism. AID 588852. hit rate 1.3% among 360,000. inhibition, % at 3 µM. P11229. CHO-K1 hM1, Fluo-8 calcium fluorescence, ACh EC80 antagonist;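 active = percent inhibition above its own plate's cutoff, namely the mean of that plate's compound wells plus 3 SD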;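 note: peak over basal fluorescence ratio during 140 s after agonist addition; 0% = ACh EC80 plus DMSO and 100% = DMSO alone without agonist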
M1 PAM: positive allosteric modulators of human M1 muscarinic receptor. activation, % at 3 µM. P11229. hit rate 0.088% among 360,000. CHO-K1 hM1, Fluo-8 calcium fluorescence, ACh EC20; 0% = ACh EC20, 100% = maximal ACh; in the data active = activation above about 19%, passing the limit was not always enough
CHRM1 agonist: agonists of human M1 muscarinic receptor; P11229; CHO-K1 hM1, Fluo-8 calcium fluorescence, agonist mode; 0% DMSO, 100% acetylcholine EC100; activation, % at 3 µM; hit rate 0.33% among 360,000;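 active = activation above the run's mean compound activation plus 3 SD, cut at about 16% in these data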;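 note: peak over basal fluorescence ratio within a 140 s kinetic read after compound addition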
M5 antag: blocks acetylcholine activation of human M5 receptor. hit rate 0.59% among 360,000. inhibition, % at 3 µM. CHO-hM5 cells, Fluo-8 calcium fluorescence, ACh EC80. P08912;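 active = inhibition above a per-plate cutoff, the mean of that plate's test compounds plus 3 SD, cut at about 27% in these data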;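 note: 0% = acetylcholine EC80 with DMSO and 100% = DMSO without agonist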
Numbers without * were called inactive; · = no result shown. Sampled rows, rich in hits. Any-hit rate of the full collection: about 2%.

SMILES	CHRM5 agonist	M5 PAM	CHRM1 antagonist	M1 PAM	CHRM1 agonist	M5 antag
CCOC(=O)N1CCN(C(=O)c2ccc(CN(c3ccccc3)S(C)(=O)=O)cc2)CC1	1	-6	11	-5	-2	4
C[C@H](CO)N1C[C@H](C)[C@@H](CN(C)C(=O)Nc2ccc3c(c2)OCO3)Oc2c(NC(=O)Nc3ccc4c(c3)OCO4)cccc2C1=O	2	-24	36*	-16	-3	23
CC(=O)Nc1ccc(NC(=O)COC(=O)CCNS(=O)(=O)c2c(Cl)cccc2Cl)cc1	-1	-4	-6	2	-3	7
CC1CCCC(C)N1C(=O)COC(=O)c1cc(F)c(F)cc1Cl (stereo not given)	-8	-4	28*	-9	-8	2
COc1ccc(-c2ccc(C(=O)Nc3cc(OC)c(OC)c(OC)c3)c3occc23)c(C)c1	1	-3	4	-5	-2	4
C[C@H](CO)N1C[C@H](C)[C@@H](CN(C)S(=O)(=O)c2ccc(C#N)cc2)OCc2cnnn2CCCC1=O	-1	-2	-11	5	-3	2
CN(CCO)c1ccc2c(c1)OC[C@H](Cc1ccccc1)NS2(=O)=O	2	-4	·	·	·	3
CC1(C)CC(=O)C2=C(C1)NC1=C(C(=O)c3ccccc31)C2c1ccc(O)cc1 (stereo not given)	-1	5	1	4	-6	4
O=C(N/N=C/c1ccccc1)c1ccc(NC(=O)c2ccc(F)cc2)cc1	0	20*	-4	6	-5	17
O=C(Nc1ccc(-n2ccc(C(F)(F)F)n2)cc1)Nc1cccc(Cl)c1	7	-30	45*	-19	4	38*
CCN(CC)C(=O)C1=C(C)N(CCC2=CCCCC2)C(=O)C(CC(=O)NCc2cccc3ccccc23)C1 (stereo not given)	1	7	-14	2	-7	-9
CCCCCCCCCn1c2c(c(=N)c3c1CCC3)CCC2	-3	-17	31*	-9	-1	40*
COc1ccc(N2CCN(C(CNC(C)=O)c3ccc4c(c3)OCO4)CC2)cc1 (stereo not given)	-7	0	-5	15	1	3
O=C1C=CC(=Nc2cccc3c2C(=O)c2ccccc2-3)O1	45*	-14	-11	5	4	12
CCCCN1CC(=O)N2[C@@H]3c4cc(OC)ccc4OC[C@@H]3[C@H](C(=O)OCC)[C@]2(C)C1=O	2	6	-7	-1	-1	-12
COC(=O)c1ccc(CNC(=O)c2cc(S(=O)(=O)NCc3ccccc3)ccc2C)cc1	2	-2	0	0	1	-1
CN(C)CCOC(C1CCCCC1)C1CCCCC1	-9	-22	49*	-20	-5	26
CC1(C(=O)NS(=O)(=O)C2CC2)CCN(C(=O)c2cc3ccccc3s2)C1 (stereo not given)	3	-8	2	16	6	4
CCOC(=O)C1CCCN(C(=O)c2ccco2)C1 (stereo not given)	10	-2	15	-27	52*	1
c1ccc(CCNc2ccnc3cc4ccccc4cc23)cc1	-5	-33	42*	-21	-3	36*
Cc1ccc(O)c(NC(=S)NC(=O)Cc2ccc(Cl)cc2)c1	61*	-31	97*	-26	79*	81*
COc1ccc(C(=O)N2CCC(C(=O)Nc3ccccc3OC)CC2)cc1	0	2	-3	6	-4	0
O=C(NCC(c1ccco1)N1CCCCC1)C(c1ccccc1)c1ccccc1 (stereo not given)	-15	-28	78*	-25	-8	21
COc1ccc(N(CN2C(=O)C3CCCCC3C2=O)C(=O)c2ccco2)cc1 (stereo not given)	-1	-7	-8	11	-4	2
OC(CN1CCN(C(c2ccccc2)c2ccccc2)CC1)c1ccc(Br)cc1 (stereo not given)	-6	-18	38*	-22	-10	10
Cc1cc(NC(=O)c2ccc3sc([C@@H]4O[C@H](CO)[C@H](O)[C@H](O)[C@H]4O)nc3c2)no1	-1	0	-19	11	4	5
COc1cc(C=O)ccc1OCC(=O)N1CCCC1	-1	20*	3	-2	-3	-18
O=c1c2cnn(-c3ccc(F)cc3)c2ncn1Cc1cccnc1	2	29*	0	3	-2	-2
